TAAR1 antagonist = human TAAR1 antagonism. AID 624466. inhibition, % at 3 µM. CHO RD-HGA16 TAAR1, Fluo-8 calcium fluorescence, antagonist. Q96RJ0. hit rate 1.5% among 360,000;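 active = inhibition above a per-plate cutoff, the mean inhibition of test compounds on that plate plus 3 SD, cut at about 49% in these data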;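 note: 0% = DMSO plus EC80 beta-PEA response and 100% = DMSO alone without agonist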
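Test system: hTAAR1-expressing CHO RD-HGA16 cells, Gα16-coupled; Probe or stimulus: EC80 β-phenethylamine stimulus; Compound dosing: single nominal final test compound concentration of 3 µM; Timing: 140 s kinetic read after compound, 140 s after agonist; Signal: Fluo-8 calcium-sensitive fluorescence; Measure: % inhibition of agonist calcium response; Controls: DMSO and EC80 PEA controls.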
OX1R antag-1 = blocks the human orexin 1 receptor; CHO/OX1R cells, Fluo-8 calcium fluorescence, orexin A; inhibition, % at 5 µM; hit rate 0.43% among 330,000;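 active = inhibition above its plate's threshold, mean inhibition of all tested compounds on the plate plus 3 SD, cut at about 37% in these data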;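 note: 0% = orexin A challenge wells and 100% = SB-334867-A antagonist wells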
Target sequence (O43613 whole entry, looked up): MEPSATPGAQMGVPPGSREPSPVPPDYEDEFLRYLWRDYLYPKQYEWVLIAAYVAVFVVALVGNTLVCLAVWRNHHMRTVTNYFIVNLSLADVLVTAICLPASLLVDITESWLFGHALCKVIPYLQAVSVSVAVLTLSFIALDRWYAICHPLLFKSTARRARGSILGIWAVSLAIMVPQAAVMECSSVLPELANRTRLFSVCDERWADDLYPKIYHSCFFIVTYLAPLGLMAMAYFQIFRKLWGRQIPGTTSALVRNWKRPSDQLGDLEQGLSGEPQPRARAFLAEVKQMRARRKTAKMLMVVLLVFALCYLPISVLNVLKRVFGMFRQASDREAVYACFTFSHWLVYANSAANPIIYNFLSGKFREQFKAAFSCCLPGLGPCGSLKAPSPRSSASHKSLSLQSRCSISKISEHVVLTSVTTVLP
TAAR1 agonist = agonists of human TAAR1; CHO RD-HGA16 TAAR1, Fluo-8 calcium fluorescence; vehicle wells 0%, saturating PEA agonist 100%; activation, % at 3 µM; hit rate 0.99% among 360,000;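 active = activation above the mean activation of all test compounds in the run plus 3 SD, cut at about 38% in these data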
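System: CHO RD-HGA16 cells carrying human TAAR1 plus Gα16; Incubation: 17-24 h seeding, 75 min 37 °C dye, 30 min RT; Measured by: Fluo-8 fluorescence, 5 s baseline then 140 s kinetic read; Control set: DMSO and PEA EC100; Replication: single well for each compound.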
OX1R antag-2 = antagonists of human orexin 1 receptor (OX1R). OX1R-expressing cells, FRET antagonist read-out. inhibition, % at 6.6 µM. hit rate 1.8% among 330,000. AID 485270; in the data active = inhibition mostly above about 38%, no sharp cut-off; inactive = mostly below about 40%;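 note: 0% = agonist challenge alone and 100% = reference antagonist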
CHO parental Ca = counter-screen: ATP calcium response change in parental CHO cells; parental CHO-K1, ATP-induced calcium, Fluo-8 fluorescence; AID 463079; hit rate 0.63% among 330,000; inhibition, % at 5.6 µM;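 active = inhibition above that plate's mean sample inhibition plus 3 SD, cut at about 26% in these data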;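 note: 0% = ATP-challenged DMSO wells and 100% = DMSO wells without ATP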
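Material: Parental CHO cells | Reagent: ATP | Compound dosing: Single nominal dose of 5.6 µM per compound | Detection: Intracellular calcium via Fluo-8 no-wash fluorescent dye | Read-out: % inhibition of ATP-induced calcium mobilization | Benchmarks: Low control ATP plus DMSO, high control DMSO only | Replicates: Singlicate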
TAAR1 ag conf = human TAAR1 agonism, confirmed | shares compounds with TAAR1 agonist | CHO RD-HGA16 TAAR1, Fluo-8 calcium fluorescence; scaled: DMSO 0%, maximal phenethylamine 100% | activation, % at 3 µM | hit rate 82% among 2,400 | AID 651783;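 active = activation above a cutoff set at the run's mean compound activation plus 3 SD, cut at about 39% in these data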
Ga16 ag counter = nonselective agonist in parental cells, TAAR1 agonist counter-screen. shares compounds with TAAR1 agonist. CHO-Ga16 parental, Fluo-8 calcium fluorescence; normalized to maximal ATP response, DMSO zero. activation, % at 3 µM. hit rate 50% among 2,400;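 active = activation above the run cutoff, the mean activation over all tested wells plus 3 SD, cut at about 12% in these data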;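 note: 0% = DMSO wells and 100% = maximal ATP response on the peak over basal ratio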
TAAR1 desensitize = human TAAR1 agonist that also desensitizes the receptor. inhibition, % at 3 µM. hit rate 46% among 2,400. AID 651951. shares compounds with TAAR1 agonist. CHO RD-HGA16 hTAAR1, Fluo-8 calcium, beta-PEA response inhibition;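 active = inhibition above the run cutoff, the mean inhibition of all test compounds plus 3 SD, cut at about 49% in these data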;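 note: beta-PEA stimulus applied at its EC80; loss of beta-PEA calcium signal after compound pretreatment read as receptor desensitization; 0% = DMSO with beta-PEA at EC80 and 100% = DMSO alone without agonist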
Ga16 antag count = nonselective Ga16 antagonism, counter-screen. shares compounds with TAAR1 agonist. CHO-Ga16 ATP-induced calcium, Fluo-8 fluorescence. inhibition, % at 3 µM. hit rate 39% among 2,400;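 active = inhibition above the plate's mean compound inhibition plus 3 SD, computed per plate, cut at about 22% in these data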;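 note: 0% = EC80 ATP with DMSO and 100% = DMSO wells without ATP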
Active calls of the source: *; . = no result shown. An excerpt weighted towards active compounds, which were near 3.9% of everything screened.

SMILES	TAAR1 antagonist	OX1R antag-1	TAAR1 agonist	OX1R antag-2	CHO parental Ca	TAAR1 ag conf	Ga16 ag counter	TAAR1 desensitize	Ga16 antag count
COc1ccc(OC)c(/C=C2/Sc3ccccc3C2=O)c1	61*	57*	74*	15	37*	23	29*	45	50*
O=C(COC(=O)c1ccc(Cl)c([N+](=O)[O-])c1)NC1CCCC1	4	-10	1	17	-8	.	.	.	.
Cc1noc(C)c1CSCC(=O)N1CCN(c2ccc(F)cc2)CC1	6	-20	15	18	-4	.	.	.	.
COc1cccc(/C=N/NC(=O)CN2CC(c3ccccc3)CC2=O)c1OC (stereo unspecified)	-9	-21	11	19	-8	.	.	.	.
CC(=O)c1ccc(OC(C)C)c(CSC(=N)N)c1	-9	-7	30	15	-10	.	.	.	.
NC(COCc1ccccc1)c1csc(Nc2nncc3ccccc23)n1 (stereo unspecified)	3	.	26	.	.	.	.	.	.
Nc1ccc2oc(-c3ccccc3Cl)nc2c1	2	11	0	15	-3	.	.	.	.
Cc1cc(C(=O)Nc2cccc(O)c2)c(C)o1	0	17	50*	1	0	50*	17*	3	5
O=C1c2ccccc2C(=O)c2c1cccc2-n1nnc2ccccc21	-11	-15	0	17	-11	.	.	.	.
COC(=O)C1=C(C)N(Cc2ccc(C(F)(F)F)cc2)C(=NCc2ccccc2C(F)(F)F)NC1c1ccccc1C(F)(F)F (stereo unspecified)	-21	.	2	.	.	.	.	.	.
O=C1C(Cl)=C(NCCc2ccccc2)C(=O)c2ccccc21	67*	.	79*	.	.	107*	14*	96*	28*
COC(=O)Cc1nnn2c1[C@H](C)[C@@H](OC)c1ccc(C(F)(F)F)cc1-2	0	.	1	.	.	.	.	.	.
COc1ccc(Cl)cc1C(=O)NNC(=S)NC(=O)c1cc(-c2ccccc2)nc2ccccc12	75*	2	104*	10	13	114*	96*	102*	87*
c1ccc(-c2cnn3c(-c4ccccc4)c(-c4ccccc4)nc3n2)cc1	63*	.	77*	.	.	100*	121*	84*	82*
CC(=O)N(Cc1ccc(F)cc1)C1=C(NCCc2ccccc2)C(=O)c2ccccc2C1=O	-2	-45	50*	29	-39	29	0	21	14
COc1ccc(CCNCC(O)COc2ccc(OC)cc2C(C)(C)C)cc1 (stereo unspecified)	33	21	66*	3	13	96*	14*	70*	16
COc1cc(/C=C2\SC(=S)N(CC(=O)Nc3ccccn3)C2=O)cc(OC)c1OC	4	-24	87*	19	-18	114*	67*	64*	30*
OC(c1ccccc1)c1nc(-c2ccc(Cl)cc2)cs1 (stereo unspecified)	-8	.	1	.	.	.	.	.	.
Cc1ccc(NS(=O)(=O)c2ccc(C(=O)NCC(c3ccco3)N3CCCCC3)cc2)cc1 (stereo unspecified)	63*	-3	91*	7	-4	73*	33*	35	28*
Nc1nonc1-n1nnc(C(=O)N/N=C/c2cccc(F)c2)c1-c1ccccc1	0	-20	55*	18	-17	39*	18*	16	11
CC1(C)CC(=O)C(=CN2CCN(C(=O)c3ccco3)CC2)C(=O)C1	-6	.	54*	.	.	63*	0	27	-10
O=C(O)c1ccccc1C(=O)NCC(O)c1ccccc1 (stereo unspecified)	7	-8	72*	13	-26	96*	2	62*	4
Cc1onc(-c2ccccc2)c1-c1nnc(-c2ccccc2C(F)(F)F)o1	13	-31	0	12	-24	.	.	.	.
Cc1ccc(S(=O)(=O)N2CCCCC2)c2nsnc12	2	-24	0	27	-6	.	.	.	.
O=C(Cn1nnc(N2CCCCC2)n1)NN=Cc1ccccc1O	-12	.	49*	.	.	64*	2	11	1
SMILES	TAAR1 antagonist	OX1R antag-1	TAAR1 agonist	OX1R antag-2	CHO parental Ca	TAAR1 ag conf	Ga16 ag counter	TAAR1 desensitize	Ga16 antag count
CCOC(=O)C(NC(=O)CC)(N1CCc2ccccc2C1)C(F)(F)F (stereo unspecified)	96*	-16	93*	6	-2	111*	1	98*	10
Cc1cc(NC(=O)C2CCCC2)n(-c2nc3ccccc3[nH]2)n1	5	-38	56*	17	-26	-1	-1	7	17
Cc1nn(Cc2ccc(Cl)cc2)c(C)c1NC(=O)c1cc(-c2ccco2)on1	85*	1	65*	16	0	32	16*	56*	43*
COc1cc(C(=O)NNC(=S)NC(=O)c2ccccc2C)cc(OC)c1OC	-4	22	63*	11	0	33	44*	6	11
O=C(NCCc1ccccc1)c1ccc2c(=O)[nH]c3c(C(=O)NCC4CCCO4)sc(=S)n3c2c1 (stereo unspecified)	52*	-4	65*	52*	-6	90*	6	82*	22*
COc1ccc(NC(=O)N2CCCC(c3ccccc3)C2)cc1 (stereo unspecified)	27	.	55*	.	.	61*	0	33	13
CCC(=O)N1CCN(c2ccc(NC(=O)c3ccc([N+](=O)[O-])o3)cc2)CC1	-9	.	4	.	.	.	.	.	.
Cc1c(C=NNc2ccccc2)[nH]c(=O)[nH]c1=O	2	.	58*	.	.	72*	3	36	11
CCC(C)(C)n1nnnc1C(c1ccc(O)c(OC)c1)N1CCc2ccccc2C1 (stereo unspecified)	92*	-22	104*	10	-8	106*	15*	100*	12
CC1CN(C(=O)CSc2nc(N)c(NC(=O)c3ccc(C(F)(F)F)cc3)c(=O)[nH]2)CC(C)O1 (stereo unspecified)	-14	.	19	.	.	.	.	.	.
Cc1ccc(OCC(=O)NNC(=S)NC(=O)C2CCCCC2)c(C)c1	.	-28	.	9	-10	.	.	.	.
CC12CCC(C(=O)NCCCN3CCOCC3)(OC1=O)C2(C)C (stereo unspecified)	7	-13	0	7	-3	.	.	.	.
COC(=O)C1=C(C)N(Cc2cccc(C(F)(F)F)c2)C(=NCc2ccc(OC)cc2)NC1c1cccc(F)c1 (stereo unspecified)	55*	.	43*	.	.	42*	24*	51*	42*
